Seven molecules from ChEMBL document CHEMBL5096237, “Orally Bioavailable Prodrugs of ψ-GSH: A Potential Treatment for Alzheimer's Disease” (J Med Chem, 2022) can be followed below.

A short description of data set [1]: Stability in CD-1 mouse assessed as half life at gastric phase of gastrointestinal tract at 1 uM measured upto 240 mins by LC-MS/MS analysis. The class given is ADME. Particulars: for t1/2: mouse, 4 h, 1 µM. The method in brief:
(§1)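 Compound at 1 μM final was incubated at 37 °C in plasma, brain homogenate, liver homogenate, simulated gastric fluid or simulated intestinal fluid. Aliquots taken at 0, 5, 15, 30, 60, 120 and 240 min were quenched with 3 volumes of acetonitrile containing 1% formic acid and centrifuged. Supernatants were analyzed by HPLC-UV (254 nm, after Fmoc-Cl derivatization) and/or LC-MS/MS to derive t1/2.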

Data set [2] can be described thus: Stability in CD-1 mouse assessed as half life at intestinal phase of gastrointestinal tract at 1 uM measured upto 240 mins by LC-MS/MS analysis. Format: ADME. To be noted: for t1/2: mouse, 4 h, 1 µM. The method in brief: as §1
A short description of data set [3]: Reversal of resistant against po dosed Abeta1-42 induced cognitive impairment in mouse assessed as reduction in repetitive arm entries (reference value: 3.22+/-0.27). Format: organism-based. Particulars: in vivo.
Data set [4] can be described thus: Stability in CD-1 mouse plasma at 250 mg/kg, po at 1 uM measured after 6 hrs by LC-MS/MS analysis. The class given is ADME, organism-based. To be noted: in vivo.
Data set [5] deals with Mus musculus. Kind of data set: Anti-alzheimer activity against oral dosed mouse brain assessed as reduction in AGE level by immunohistochemical analysis. Format: functional, organism-based.
The nature of data set [6]: Stability in CD-1 mouse plasma assessed as half life at 1 uM measured upto 240 mins by LC-MS/MS analysis. Format: ADME, cell-free. To be noted: for t1/2: mouse, 4 h, 1 µM; for half-life at 1 µM: CD-1, mouse. The method in brief:
as §1

The test system of data set [7] is Mus musculus. Kind of data set: Anti-alzheimer activity against APP/PS1 mouse model assessed as time spent in the target quadrant at 500 mg/kg, po measured after 4 days by Morris water maze test (reference value: 16.39+/-3.39%). Format: functional. Particulars: time 4 day.
The subject of data set [8] is Mus musculus. The experiment in a line: Anti-alzheimer activity against APP/PS1 mouse model assessed as escape latency at 500 mg/kg, po measured after 4 days by Morris water maze test (reference value: 6.64+/-1.58 sec). The class given is functional. To be noted: time 4 day.
Data set [9] in a line: AUC in CD-1 mouse measured in per mg of brain tissue at 500 mg/kg, ip. The class given is ADME, organism-based. Details: dose 500 mg/kg, route ip. Particulars: in vivo. The method in brief: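 Male CD-1 mice, eight weeks old, N = 4 per time point. They received oral prodrug at 250 mg/kg, or ψ-GSH at 500 mg/kg i.p. for comparison. Blood and brain were taken at 2, 4 and 6 h. Brain was homogenized 1:5 (w/v) in DPBS. Plasma and homogenate were treated with 100 mM N-ethylmaleimide for 10 min at ambient temperature, deproteinized with 3% sulfosalicylic acid, then quantified by positive-ESI LC-MS/MS MRM, with ψ-GSH read as its NEM adduct.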

The species named for data set [10] is Mus musculus. The experiment in a line: Anti-alzheimer activity against A-beta injected mouse assessed as reduction in microglial activation in dentate gyrase region by GFAP staining based analysis. The class given is functional, organism-based. To be noted: in the assay text read “Iba1 staining” for “GFAP staining”. The method in brief:
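C57BL/6 mice were dosed with compound at 250 mg/kg once daily for 12 days; Aβ1–42 oligomers were given i.c.v. on day 4. Half-brains were fixed in 4% PFA for 24 h and sucrose-cryoprotected. 40 μm coronal sections, every 12th (4–6 sections), were immunostained for GFAP (astrocytes) or Iba1 (microglia) by ABC/DAB after antigen retrieval. Stained area fraction in dorsal hippocampus or dentate gyrus was measured stereologically at ×40.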

Data set [11] can be described thus: Stability in CD-1 mouse brain homogenate assessed as half life at 1 uM measured upto 240 mins by LC-MS/MS analysis. Format: ADME, tissue-based. The method in brief:
(§2)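 Compound at 1 μM final was incubated at 37 °C in plasma, brain homogenate, liver homogenate, simulated gastric fluid or simulated intestinal fluid. Supernatants were analyzed by HPLC-UV (254 nm, after Fmoc-Cl derivatization) and/or LC-MS/MS to derive t1/2.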

Data set [12] has as its system Mus musculus. The experiment in a line: Anti-alzheimer activity against APP/PS1 mouse model assessed as reduction in insoluble Abeta1-42 at 500 mg/kg, po […] by ELISA assay relative to control. Format: functional. Also noted: scale not given: the % may be the effect or the level left. The method in brief: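 APP/PS1 mice, 3–4 months old, were gavaged with ψ-GSH 500 mg/kg or saline three times weekly for 12 weeks. Insoluble brain Aβ1–42 was quantified by sandwich ELISA and expressed as % of saline-treated APP/PS1 mice.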
Background: An ELISA detects its analyte on a solid surface through an enzyme-linked reagent.

The subject of data set [13] is Mus musculus. Kind of data set: Anti-alzheimer activity against APP/PS1 mouse model assessed as increase in spatial memory development at 500 mg/kg, po measured after 4 days by Morris water maze test. Particulars: time 4.0 day. The class given is functional, organism-based.
Data set [14] in a line: Stability in CD-1 mouse liver homogenate assessed as half life at 1 uM measured upto 240 mins by LC-MS/MS analysis. The class given is ADME, tissue-based. The method in brief: as §2
Data set [15] has as its system Mus musculus. The experiment in a line: Anti-alzheimer activity against oral dosed mouse brain assessed as restoration of reduced GSH level by […]. Format: functional, organism-based. The method in brief:
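Brains from the i.c.v. Aβ1–42 mice were homogenized and deproteinized with metaphosphoric acid. After neutralization, samples were diluted in 50 mM MES (pH 6.0, 1 mM EDTA). GSH was measured by enzymatic recycling with DTNB, reading TNB absorbance at 412 nm.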

Data set [16] is described as follows: Reversal of resistant against ip dosed Abeta1-42 induced cognitive impairment in mouse assessed as reduction in repetitive arm entries (reference value: 3.22+/-0.27). Particulars: in vivo.

SMILES strings stand for the structures. Calls of active or inactive are those of the source. No cut-off for these calls is given here.

Take `Cl.N[C@@H](CNC(=O)N[C@@H](CS)C(=O)NCC(=O)OC1CCCC1)C(=O)OC1CCCC1`: the t1/2 came out at 4.87 h in data set [1], 5.24 h in data set [2] and 72.2 h in data set [6]. The repetitive arm entries in data set [3] is 1.8. Further, in data set [4], the Stability entry was “Stable”. Also, the outcome in data set [5] was Active.
The term half-life denotes how long it takes for the measured level to halve. Turning to `N[C@@H](CNC(=O)N[C@@H](CS)C(=O)NCC(=O)O)C(=O)O`, the Activity in data set [7] was found to be 21.76%; in data set [12] it was 90.8%. For the same molecule, the Time in data set [8] came out at 6.9 s. The same molecule came in with an AUC in data set [9] of 8.06 nmol·h. Further, the outcome in data set [10], in data set [13] and in [15] was Active. Moreover, the half-life at 1 µM in data set [11] is 1.51 h; in data set [1] (CD-1, mouse, gastric phase of gastrointestinal tract), 28.8 h; in [2] (CD-1, mouse, intestinal phase of gastrointestinal tract) it was 1.28 h; in data set [14], 0.02 h; in [6], 0.23 h. Further, in [16], the repetitive arm entries worked out at 0.5.
As for `CCOC(=O)SC[C@H](NC(=O)NC[C@H](N)C(=O)OC1CCCC1)C(=O)NCC(=O)OC1CCCC1`, in data set [6], the t1/2 amounted to 61.32 h.
Consider `CCOC(=O)SC[C@H](NC(=O)NC[C@H](N)C(=O)O)C(=O)NCC(=O)O`, for which the t1/2 stood at 27.7 h in data set [1], 38.5 h in data set [2] and 47.14 h in data set [6].
For `CC(=O)SC[C@H](NC(=O)NC[C@H](N)C(=O)O)C(=O)NCC(=O)O` the same measures were 28.88 h, 5.02 h and 5.8 h.
In the case of `N[C@@H](CNC(=O)N1C(=O)SC[C@H]1C(=O)NCC(=O)O)C(=O)O`, the t1/2 in [6] stood at 25.57 h.
`N[C@@H](CNC(=O)N1CSC[C@H]1C(=O)NCC(=O)O)C(=O)O`: the half-life at 1 µM is 116 h in data set [14] and 30.6 h in data set [6].
